Here are results for 50 molecules from ChEMBL document CHEMBL1128429, “Synthesis and structure-activity relationships of 6-heterocyclic-substituted purines as inactivation modifiers of cardiac sodium channels” (J Med Chem, 1995).

For data set [1], the system named is Sodium channel protein type 5 subunit alpha (Cavia porcellus). Nature of the data set: Inactivation process of guinea pig cardiac Na channels expressed in xenopus oocytes was determined by measuring increase in current integral in presence of compound versus control at 10 uM. To be noted: oocyte.
Data set [2] can be described thus: Effective concentration against Xenopus oocytes expressing human heart Na channel. In kind it is functional, cell-based. To be noted: oocyte. An outline of the steps:
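HH1 human cardiac Na channel cRNA in oocytes; perfusate Na 140 mM, 21–23 °C, integral taken at −20 mV. At least three concentrations, n ≥ 3 each, single concentration per oocyte. Pooled data gave the EC50 (nM producing 50% integral increase) by linear regression over the lower, non-blocking range.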

Data set [3] can be described thus: Inactivation processes of human heart Na channel expressed in Xenopus oocytes as increase in current at 10 uM. The data set is classed as functional, Oocyte. A digest of the protocol:
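Oocytes injected with cRNA transcribed from human cardiac Na channel (HH1) cDNA. Two-microelectrode voltage clamp at 21–23 °C, perfusion buffer with Na raised to 140 mM. Current integrated at −20 mV after the capacity transient settled. Single 10 μM exposure per oocyte; percent change in integral versus control, ± SEM.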

For data set [4], the species on record is Oryctolagus cuniculus. Nature of the data set: Concentration which increased contractility by 20% in rabbit. The data set is classed as functional. An outline of the steps:
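Langendorff-perfused rabbit heart, 45 min equilibration, then five cumulative concentrations with 15 min exposure each. Contractility read as dP/dt; the nanomolar concentration raising it by 20% was derived from the concentration–response curve. Repeated-measures ANOVA, mean change from control ± SEM.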

The species entered for data set [5] is Oryctolagus cuniculus. The experiment in a line: Antiarrhythmic activity was determined by measuring the concentration that produced a 20 ms increase in ERP. The data set is classed as functional, Heart. A digest of the protocol:
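Langendorff-perfused rabbit heart, equilibrated 45 min before control. ERP measured after 15 min exposure to each of five cumulative concentrations: single premature stimulus scanning diastole at twice threshold. Concentration giving a 20 ms ERP increase taken from the concentration–response curve; repeated-measures ANOVA, mean change ± SEM.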

Data set [6] in a line: Effective concentration against Xenopus oocytes expressing guinea pig heart Na channel. In kind it is functional, cell-based, Cavia porcellus. Conditions: oocyte. An outline of the steps: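 Guinea pig heart RNA in Xenopus oocytes, voltage clamp at 21–23 °C, integral taken at −10 mV. Three or more concentrations, n ≥ 3 each, one per oocyte. Pooled percent-change data plotted semilogarithmically; EC50 (nM giving 50% integral increase) obtained by linear regression over the range lacking significant current block.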

For `NC(CN1CCN(C(c2ccccc2)c2ccccc2)CC1)Cn1cnc2c(-n3cccc3)ncnc21` (stereo not drawn), the Change in data set [1] was found to be 451%.

For the molecule `OC(CN1CCN(C(c2ccccc2)c2ccncc2)CC1)Cn1cnc2c(-n3cccc3)ncnc21` (stereo not drawn), the Change in data set [1] came to 326%.

As for `OC(CN1CCC(C(c2ccccc2)c2ccccc2)CC1)Cn1cnc2c(-n3cccc3)ncnc21` (stereo not drawn), the Change in data set [1] was found to be 108%.

Consider `O=C(C(c1ccccc1)c1ccccc1)N1CCN(CC(O)Cn2cnc3c(-n4cccc4)ncnc32)CC1` (stereo not drawn), for which the Change in data set [1] stood at 6%.

`OC(CN1CCN(C(c2ccccc2)c2ccccc2)CC1)Cn1ccc2ccccc21` (stereo not drawn): the Change in data set [1] was 36%.

The molecule `O=Cc1cccn1-c1ncnc2c1ncn2C[C@@H](O)CN1CCN(C(c2ccccc2)c2ccccc2)CC1` gave an EC50 in data set [2] of 0.078 µM. The Change in data set [3] is recorded as 904%. In the data set filed under Oryctolagus cuniculus [4], this molecule came in with a dP/dt of 17 nM. Further, the EC20 in the data set listed under Oryctolagus cuniculus [5] was 0.017 µM.

With `Cc1ccccc1C(c1ccccc1)N1CCN(CC(O)Cn2cnc3c(-n4cccc4)ncnc32)CC1` (stereo not drawn), in data set [1], the Change is 209%.

In the case of `OC(CN1CCN(C(c2ccccc2)c2ccccc2)CC1)Cn1cnc2cccnc21` (stereo not drawn), the Change in data set [1] came to 154%.

With `OC(CN1CCN(C(c2ccccc2)c2ccccc2)CC1)Cn1cnc2ccccc21` (stereo not drawn), in data set [1], the Change was 42%.

In the case of `O[C@@H](CN1CCN(C(c2ccccc2)c2ccccc2)CC1)Cn1cnc(-c2ncon2)c2ncnc1-2`, in data set [3], the Change was -6%.

In data set [2], `Cc1ncnc2c1ncn2C[C@@H](O)CN1CCN(C(c2ccccc2)c2ccccc2)CC1` came in with an EC50 of 3.99 µM. Moreover, the Change in data set [3] worked out at 105%.

For `OC(CN1CCN(C(c2ccccc2)c2ccccc2)CC1)Cn1cnc2c(Cl)ncnc21` (stereo not drawn), in data set [2], the EC50 came to 1.95 µM. Moreover, in data set [3], the Change was found to be 176%.

For the molecule `Nc1ncnc2c1ncn2C[C@H](O)CN1CCN(C(c2ccccc2)c2ccccc2)CC1`, the dP/dt in the data set filed under Oryctolagus cuniculus [4] is listed as 1140 nM. Moreover, the Change in data set [1] is -43%. Further, in the data set filed under Oryctolagus cuniculus [5], the EC20 worked out at 5.24 µM.

Turning to `OC(CN1CCN(C(c2ccccc2)c2ccccc2)CC1)Cn1cnc2c(NCc3ccccc3)ncnc21` (stereo not drawn), in data set [1], the Change was -77%.

In the case of `O[C@@H](CN1CCN(C(c2ccccc2)c2ccccc2)CC1)Cn1cnc2c(-c3cccs3)ncnc21`, in data set [2], the EC50 is 1.03 µM. The Change in data set [3] is 116%.

As to `OC(CN1CCN(C(c2ccccc2)c2ccccc2)CC1)Cn1cnc2c(Cc3ccccc3)ncnc21` (stereo not drawn), the Change in data set [1] was -100%.

For `OC(CN1CCN(C(c2ccccc2)c2ccccc2)CC1)Cn1cnc2c(N3CCCCC3)ncnc21` (stereo not drawn), the Change in data set [1] was determined as 26%.

Regarding `O[C@@H](CN1CCN(C(c2ccccc2)c2ccccc2)CC1)Cn1cnc(-c2cccs2)c2ncnc1-2`, the EC50 in data set [2] stood at 0.433 µM. The Change in data set [3] is on record as 437%.

Take `OC(CN1CCC(C(O)(c2ccccc2)c2ccccc2)CC1)Cn1cnc2c(-n3cccc3)ncnc21` (stereo not drawn): in data set [1], the Change was -10%.

`C[C@](O)(CN1CCN(C(c2ccccc2)c2ccccc2)CC1)Cn1cnc2c(-n3cccc3)ncnc21`: the Change in data set [1] was determined as 34%.

Consider `O[C@@H](CN1CCN(C(c2ccccc2)c2ccccc2)CC1)Cn1cnc2c(-c3ccncc3)ncnc21`, for which a half-maximal response in data set [2] (EC50) required 2.8 µM. The Change in data set [3] was found to be 99%.

As to `O[C@@H](CN1CCN(C(c2ccccc2)c2ccccc2)CC1)Cn1cnc2c(-n3cccc3)nc(C(F)(F)F)nc21`, in data set [1], the Change was -13%.

`Nc1nc(-c2ccncc2)nc2c1ncn2CC(O)CN1CCN(C(c2ccccc2)c2ccccc2)CC1` (stereo not drawn): the Change in data set [1] is recorded as -2%.

Regarding `Cc1nccn1-c1ncnc2c1ncn2C[C@@H](O)CN1CCN(C(c2ccccc2)c2ccccc2)CC1`, the response in data set [2] was half-maximal at 2.7 µM (EC50). In data set [3], the Change is 1449%.

Regarding `OC(CN1CCC(=C(c2ccccc2)c2ccccc2)CC1)Cn1cnc2c(-n3cccc3)ncnc21` (stereo not drawn), in data set [1], the Change is recorded as 94%.

On to `O=C(CN1CCN(C(c2ccccc2)c2ccccc2)CC1)Cn1cnc2c(-n3cccc3)ncnc21`, for which the Change in data set [1] was 9%.

On to `OC(CN1CCN(C2c3ccccc3-c3ccccc32)CC1)Cn1cnc2c(-n3cccc3)ncnc21` (stereo not drawn), for which the Change in data set [1] is reported as -19%.

In the case of `c1ccc2c(c1)CCc1ccccc1C2N1CCN(CCCn2cnc3c(-n4cccc4)ncnc32)CC1`, in data set [1], the Change was determined as 120%.

For the molecule `OC(CN1CCN(Cc2ccccc2)CC1)Cn1cnc2c(-n3cccc3)ncnc21` (stereo not drawn), the Change in data set [1] was 182%.

For the molecule `O[C@@H](CN1CCN(C(c2ccccc2)c2ccccc2)CC1)Cn1cnc2c(-c3ncon3)ncnc21`, in data set [3], the Change stood at 138%.

With `OC(CN1CCN(C(c2ccccc2)c2ccccc2)CC1)Cn1cnc2c(-c3ccccc3)ncnc21` (stereo not drawn), the Change in data set [1] is 151%. This molecule registered a concentration giving a half-maximal response (EC50) in data set [6] of 1.26 µM.

In data set [2], `O[C@@H](CN1CCN(C(c2ccccc2)c2ccccc2)CC1)Cn1cnc(-c2ccncc2)c2ncnc1-2` registered an EC50 of 2.1 µM. The Change in data set [3] is reported as 265%.

On to `OC(CN1CCCN(C(c2ccccc2)c2ccccc2)CC1)Cn1cnc2c(-n3cccc3)ncnc21` (stereo not drawn), for which the Change in data set [1] came to 38%.

On to `Cc1ccn(-c2ncnc3c2ncn3CC(O)CN2CCN(C(c3ccccc3)c3ccccc3)CC2)n1` (stereo not drawn), for which, in data set [3], the Change amounted to 40%.

As for `Cc1cc2c(n1-c1ncnc3c1ncn3CC(O)CN1CCN(C(c3ccccc3)c3ccccc3)CC1)CCCC2` (stereo not drawn), in data set [1], the Change was found to be 8%.

As for `O[C@@H](CN1CCN(C(c2ccccc2)c2ccccc2)CC1)Cn1cnc2c(-n3ccnc3)ncnc21`, the EC50 in data set [2] stood at 1.25 µM. Also, the Change in data set [3] is 459%. The molecule further showed an EC20 in the data set listed under Oryctolagus cuniculus [5] of 0.03 µM.

For the molecule `OC(COc1cccc2[nH]ccc12)CN1CCN(C(c2ccccc2)c2ccccc2)CC1` (stereo not drawn), in data set [1], the Change is -29%.

Take `O/N=C(/CN1CCN(C(c2ccccc2)c2ccccc2)CC1)Cn1cnc2c(-n3cccc3)ncnc21`: the Change in data set [1] is -6%.

In the case of `OC(CN1CCN(C(c2ccccc2)c2ccccc2)CC1)Cn1ccc2cccnc21` (stereo not drawn), the Change in data set [1] is -71%.

`OC(CN1CCN(C(c2ccccc2)c2ccccc2)CC1)Cn1cnc2c(C#Cc3ccccc3)ncnc21` (stereo not drawn): the Change in data set [1] is 9%.

As to `CC(c1ccccc1)N1CCN(CC(O)Cn2cnc3c(-n4cccc4)ncnc32)CC1` (stereo not drawn), the Change in data set [1] was -32%.

With `CN1CCN(CC(O)Cn2cnc3c(-n4cccc4)ncnc32)CC1` (stereo not drawn), the Change in data set [1] is given as -35%.

Regarding `Nc1ncnc2c1ncn2CCCN1CCN(C(c2ccccc2)c2ccccc2)CC1`, the Change in data set [1] was -66%.

On to `OC(CN1CCN(C(c2ccccc2)c2ccccc2)CC1)Cn1cnc2c(-n3cccc3)ncnc21` (stereo not drawn), for which, in data set [1], the Change came out at 542%. In data set [6], this molecule registered an EC50 of 0.58 µM.

As to `O[C@@H](CN1CCN(C(c2ccccc2)c2ccccc2)CC1)Cn1cnc2c(-n3cccc3)ncnc21`, the Change in data set [1] stood at 390%. Also, the EC50 in data set [6] amounted to 0.245 µM.

Turning to `OC(CN1CCN(CC(c2ccccc2)c2ccccc2)CC1)Cn1cnc2c(-n3cccc3)ncnc21` (stereo not drawn), the Change in data set [1] is recorded as -47%.

For `OC(CN1CCN(C(c2ccc(F)cc2)c2ccc(F)cc2)CC1)Cn1cnc2c(-n3cccc3)ncnc21` (stereo not drawn), the Change in data set [1] was 521%.

On to `Cc1ccc(C)n1-c1ncnc2c1ncn2CC(O)CN1CCN(C(c2ccccc2)c2ccccc2)CC1` (stereo not drawn), for which the Change in data set [1] is reported as -47%.

The molecule `O=Cc1ccn(-c2ncnc3c2ncn3C[C@@H](O)CN2CCN(C(c3ccccc3)c3ccccc3)CC2)c1` returned a concentration giving a half-maximal response (EC50) in data set [2] of 7.26 µM. Moreover, the Change in data set [3] turned out to be 63%.

Regarding `CC1CN(CC(O)Cn2cnc3c(-n4cccc4)ncnc32)CCN1C(c1ccccc1)c1ccccc1` (stereo not drawn), in data set [1], the Change was found to be 839%.

The term EC50 denotes the concentration that produces a half-maximal response. Read a low EC50 as higher potency in that assay. The EC20 is the concentration needed for an effect of 20%.
